Experimental data: ChEMBL document CHEMBL4513216, “Probing the Open Global Health Chemical Diversity Library for Multistage-Active Starting Points for Next-Generation Antimalarials” (ACS Infect Dis, 2020)

Assay: Toxicity liver stage against HepG2, at 10uM
Assay type: cell-based
Design: test concentration 10 uM, cell line HepG2-A16-CD81EGFP
Details: human, HepG2-A16-CD81EGFP cells; read-out: INHIBITION
Summary of the method: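 Uninfected HepG2-A16-CD81EGFP cells, 3 × 10^3 per well, 1536-well, plated on prespotted compound at 10 μM final, parasite-free screening media added to match infected plates; puromycin 10 μM positive, DMSO 0.5% negative; run in parallel with 48 h PbLuc assay at 37 °C, 5% CO2; viability by CellTiter-Glo luminescence, normalized to controls.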

Structure (SMILES) | cytotoxicity at 10 µM
CC(=O)NC1CCN(c2nc(N(C)C)nc3c2CCCC3)CC1 | -10.7%
CCn1cc(CN2CCN(C)C3(CCC(=O)N(CC4CC4)CC3)C2)cn1 (stereo not drawn) | -0.764%
COC[C@]1(O)CCN(C2CCN(c3ccc(F)c(F)c3)CC2)CC1(C)C | -3.85%
NC(=O)N1CCCC(c2nc(-c3cccnn3)no2)C1 (stereo not drawn) | -1.31%
COc1ncccc1CN1C[C@@H]2OCCN(CCN(C)C)[C@@H]2C1 | 11.8%
NC(=O)C(Nc1cccc(CO)c1)c1ccc(Br)cc1 (stereo not drawn) | 9.17%
Cn1nc(CN2CCCN(C3CCCC3)CC2)c2c(Cl)cccc21 | 11%
Cc1nn(C)c(C)c1C1CCCN1Cc1nc(C2CC2)no1 (stereo not drawn) | -6.68%
Cc1nc(C(=O)N2CCCCC2c2ccc(CN(C)C)cc2)c(C)o1 (stereo not drawn) | -2.32%
Cc1cc(CNC(=O)NCCC(=O)N2CCCc3ccccc32)no1 | -4.09%
CCc1nc(C2CCCN2Cc2ncc(C)c(OC)c2C)no1 (stereo not drawn) | 3.3%
CCNc1ncc(C(=O)NCCNc2ccncc2C)cn1 | -6.83%
CC(C)CCN1CCC2(CCCN(c3nncs3)C2)C1 (stereo not drawn) | -139%
c1nc(N2CCCCC2Cn2cncn2)c2sccc2n1 (stereo not drawn) | 9.43%
CCN(CC)C(=O)[C@@H]1C[C@H](N)CN1C(=O)c1cc2c([nH]c1=O)CCC2 | -1.94%
CN(Cc1ccco1)C[C@H]1OC[C@@H]2CN(c3ncc(F)cn3)CC[C@@H]21 | 21.9%
CCCC(=O)N1CCC(c2nn(C)c(=O)n2-c2ccccc2)CC1 | 5.91%
CC(C)NC(=O)[C@@H](NC(=O)N1CCN(c2ccc(Cl)cc2)CC1)C(C)C | 34.9%
Cc1noc(C)c1CN(C)C(=O)c1ccc(C(F)(F)F)nc1 | -10%
Cc1nnc2n1CCN(C(C(=O)NC(C)C)c1ccccc1)C2 (stereo not drawn) | -5.92%
O=C(c1ccc2[nH]nnc2c1)N1CC[C@H](O)[C@]2(CCCO2)C1 | -2.98%
CC(C(=O)O)N1CCc2onc(-c3ccc(F)c(F)c3)c2C1 (stereo not drawn) | 14.9%

Structure (SMILES) | cytotoxicity at 10 µM
CC(=O)NCc1ccc(C(=O)N2CCCC2c2cnn(C)c2)s1 (stereo not drawn) | -13.6%
COc1ccc(CNCc2c(C(C)C)nn(C)c2OC)cn1 | -10.9%
O=C(c1cc(Cl)c2c(c1)OCO2)N1CCN(c2cnccn2)CC1 | 6.76%
CC(c1nc(C2CC2)no1)N1CCN(CCc2ccncc2)CC1 (stereo not drawn) | -5.65%
CSCCC1c2nc[nH]c2CCN1Cc1ccccc1C(F)(F)F (stereo not drawn) | 1.09%
CC(C)(C)n1ncc2c(=O)n(CC(=O)NCc3ccccc3Cl)cnc21 | -9.03%
CCC1=N[C@@]2(CC[C@@H]3CN(CC(=O)N(C)C)C[C@@H]32)C(=O)N1CC1CC1 | -3.5%
CC(=O)N1CCN(CCNc2ncc(Br)cc2C)CC1 | 2.86%
CC(C)c1nc(C(=O)N2CCCC(n3cncn3)C2)c[nH]1 (stereo not drawn) | -2.48%
O=C(O)CC1COCCN1Cc1ccccc1OCCc1ccccc1 (stereo not drawn) | 2.4%
Cc1csc(C2CCCCN2C(=O)c2cc(C)n(C)n2)n1 (stereo not drawn) | -17.9%
O=C(NC1CCC1)c1c2c(N3CCCC3)ncnc2n2ccccc12 | -82.4%
CC(CNC(=O)c1ccc(F)cc1I)N1CCCC1 (stereo not drawn) | 1.28%
CNC(=O)[C@@H](c1ccccc1)N1CCC[C@H]1C(=O)NC1CCCCC1 | 2.35%
COc1ccc(NC(=O)CSc2nc(C)c(C)c(C)c2C#N)cn1 | -0.82%
CCN(CC)S(=O)(=O)N1CCCC1c1nnc2n1CCN(C)CC2 (stereo not drawn) | 0.45%
CSCCc1nc(C(C)C)nn1-c1ccncc1C | 1.63%
Cc1oc(C(C)C)cc1C(=O)N1C[C@@H]2CC[C@H]1CN(C(=O)N(C)C)C2 | -119%
Cc1nc(CN2CCOCC23CCN(c2ccc(C#N)cc2)CC3)cs1 | -13.8%
CN(C)c1cc2c(nn1)CCN(C(=O)C1COc3ccccc3C1)C2 (stereo not drawn) | 14.3%
CN(Cc1nc2ccccc2c(=O)[nH]1)C[C@@H]1CCCN2CCCC[C@H]12 | -6.01%
CCCc1nc(C(C)(C)NC(=O)C2CC(=O)N(C3CC3)C2)no1 (stereo not drawn) | -4.41%

Structure (SMILES) | cytotoxicity at 10 µM
CN(C)CCN1CCC2(CC1)CN(Cc1cccnc1)C(=O)CO2 | -106%
c1cc(COC[C@]23COC[C@H]2CN(CC2CCC2)C3)ccn1 | -77.1%
CN(CCC(O)c1ccccc1)c1cc(N2CCOCC2)ncn1 (stereo not drawn) | -148%
Oc1ccccc1CN1CCC(n2cc(-c3ccc(F)cc3)nn2)CC1 | -2.68%
Cc1ccccc1COCCOCn1c(C)cc(=O)[nH]c1=O | 2.56%
O=C(NCc1csc(-c2cccs2)n1)C1NCCc2[nH]cnc21 (stereo not drawn) | -0.798%
COc1cccnc1NC(=O)COc1c(C)cccc1C | 0.819%
CC(C)c1[nH]c2ncccc2c1CN1CCN(S(=O)(=O)N(C)C)CC1 | 3.33%
Cc1c(C(=O)N2CC(O)C2)nnn1-c1cccc2cnccc12 | 3.04%
COc1ccc(CN2CCC(c3cc(O)nc(C)n3)C2)c(OC)c1 (stereo not drawn) | -5.77%
CN(C)c1ccccc1C(=O)N1C[C@@H](CN2CCC(O)CC2)[C@@H](CO)C1 | 3.11%
Cc1ccc(N2CCC3(CCN(C(=O)c4ccsc4)CC3)C2)nn1 | 4%
Cc1ncsc1-c1nnc(C2CCN(Cc3ccc(F)cc3)CC2)o1 | 3.52%
Cc1oc2nc[nH]c(=O)c2c1C(=O)N1CCCC(n2cccn2)C1 (stereo not drawn) | -0.513%
N#Cc1cccc(OCCN2CCC(C(=O)N3CCOCC3)CC2)c1 | -42.3%
CC1CN(CC(=O)NC(=O)NCc2ccccc2)CCO1 (stereo not drawn) | -7.07%
COc1cccc(-c2n[nH]cc2C(=O)NC(C)c2nc(C(C)C)no2)c1 (stereo not drawn) | -2.75%
Cc1cccc(C2(C(=O)NCC3CCN(CC(F)(F)F)C3)CCC2)c1 (stereo not drawn) | -11.5%
COc1ccc(CNC(=O)NCC2CCOC2)c(C(F)(F)F)c1 (stereo not drawn) | -8.28%
Cc1nc(CC(=O)N2CCCC2Cn2cccn2)cs1 (stereo not drawn) | -11.2%
CC(C)Cc1cc(NC(=O)c2ccc3[nH]nnc3c2)n(C)n1 | -7%
Cc1ccc2oc(CN3CCC(C(=O)O)(n4ccnc4)CC3)c(C)c2c1 | -9.06%

Structure (SMILES) | cytotoxicity at 10 µM
Cc1cc(C)n2ncc(CN3CCC(Cn4cc(CO)nn4)CC3)c2n1 | 7.85%
CS(=O)(=O)N1CCN(C(=O)c2cc(-c3ccco3)cs2)CC1 | 4.73%
CCn1ccnc1CN1CCCC(CO)(Cc2cccc(Cl)c2)C1 (stereo not drawn) | -0.0444%
Cc1cc2n(n1)CC(CNC1CCN(Cc3ccncc3)CC1)CN2 (stereo not drawn) | 1.78%
C[C@@H]1CN(CCCOc2ccc(F)cc2)CC[C@@]1(O)C1CCOCC1 | -8.01%
O=C(C1CC1)N1CC[C@@H]2[C@H](CC1)N(Cc1cccnc1)CCS2(=O)=O | -1.84%
CCC(=O)N1CCc2c(O)nc(C3CCCCN3C(=O)C3CC3)nc2C1 (stereo not drawn) | 3.3%
COc1ccc(CN(C)[C@@H]2CN(S(=O)(=O)C(C)C)C[C@H]2O)cc1 | 0.465%
CNc1cncc(C2CCCN2C(=O)c2ccc3c(c2)CCC3)n1 (stereo not drawn) | -15.1%
CCC1CCN(CCn2cnc3c(C)csc3c2=O)CC1 | -6.94%
NCc1cnn(-c2ccccc2C(=O)NCCc2ccccn2)c1 | -19.5%
Cc1ccc([C@@H]2CN(S(=O)(=O)C(C)C)C[C@H]2N(C)C)cc1 | -0.368%
O=C(NCCn1nc(C2CCNC2)c2cccnc21)c1ccccc1 (stereo not drawn) | -23.9%
Cc1c(CN2CCCC(C(=O)c3ccccc3)C2)cc(C#N)n1C (stereo not drawn) | -6.63%
CNC(=O)CN(C)c1cncc(OCc2ccccc2)n1 | 1.15%
C[C@@H]1CN(Cc2ccncc2)C[C@]1(C)O | 1.6%
NC(=O)C1(c2cnccn2)CCCN1Cc1cc2ccccc2o1 (stereo not drawn) | -1.19%
CCC[C@H]1CN(C(=O)c2cc(-c3cccs3)n(C)n2)C[C@@H]1N | -1.02%
NC(=O)Cn1ccc(NC(=O)C2(c3cccc(Cl)c3)CC2)n1 | 0.217%
CCNC(=O)NC[C@H]1COCc2nc3cc(C)ccc3n21 | 3.72%
O=C1COc2cc(C(=O)N3CCCC(n4ccnc4)C3)ccc2N1 (stereo not drawn) | 1.75%
CC(Cn1cccn1)NC(=O)N1CCCN(Cc2cccs2)CC1 (stereo not drawn) | -13.5%

Structure (SMILES) | cytotoxicity at 10 µM
O=C(c1ccc(O)cn1)N1CCOC(Cc2cccc(C(F)(F)F)c2)C1 (stereo not drawn) | 5.08%
O=S(=O)(NCc1ccccc1)NCc1nc(-c2ccncc2)n[nH]1 | 14.3%
Cc1ccc(CN2C[C@@H]3C[C@H](C(=O)Nc4cccnc4)[C@H](C2)O3)cc1 | -83.8%
O=C1N(CC2CC2)CCC12CCN(CC1CC1)CC2 | 7.07%
CCN1C[C@H]2CCN(C(=O)Cc3cccc(OC)c3)CC[C@H]2S1(=O)=O | 9.86%
O=C(C1CCC1)N1CCC(C2CCN(Cc3ccc(Cl)cc3)C2)CC1 (stereo not drawn) | -10.5%
CC1(C)CN(C(=O)c2cc(F)cc3[nH]cnc23)CCS1 | -7.36%
c1cnn(CCN2CCOC(Cn3cncn3)C2)c1 (stereo not drawn) | -0.498%
CCc1nc(CCn2ccc3nc(OC)c(C#N)cc3c2=O)no1 | 3.57%
CCn1cc(-c2nn3c(C(F)(F)F)nnc3s2)c(C)n1 | 13.5%
Cn1nc(C(=O)N2CCC(Oc3ccc(C#N)cn3)CC2)ccc1=O | -3.33%
Cc1ccsc1C(=O)N1CCC(O)(CN2CCc3ccccc3C2)C1 (stereo not drawn) | 0.803%
NC(=O)C(CNC(=O)Cc1ccc(F)cc1)Cc1ccc(F)cc1 (stereo not drawn) | 3.02%
CCn1ccnc1CN1CCCN(C(=O)c2ccsc2)CC1 | -6.63%
COCc1nc(NCC2CCS(=O)(=O)C2)c2cnn(C)c2n1 (stereo not drawn) | -5.97%
NCCCC(=O)NCC1(O)CCN(c2ccnc3cccnc23)C1 (stereo not drawn) | 1.58%
O=C(C1CCCS1)N1CCOc2cccc(F)c21 (stereo not drawn) | -6.54%
Cc1nc(CN2CCCC(NCc3ccc(C(N)=O)cc3)C2)no1 (stereo not drawn) | -9.47%
CC(NC(=O)N1CCC(CC(N)=O)CC1)c1csc2ccccc12 (stereo not drawn) | 1.73%
CC(=O)N1CCN(Cc2ccncc2)CC2(CC(=O)N(C)C2)C1 (stereo not drawn) | -1.83%
